# Screens deposited in PubChem BioAssay by Sanford-Burnham Center for Chemical Genomics.
# Shown are actives, neighbours in structure and some others; about 1.2% of the full set was active somewhere.
# G6PDH counter: L. mesenteroides G6PDH inhibition counter-screen; Purified L. mesenteroides G6PDH, diaphorase/resazurin coupled fluorescence, 45 min; inhibition, % at 5 µM; 200,000 compounds, 0.12% hits; AID 1020; in the data active = inhibition above about 50%
# Diaph act CS: activates diaphorase or chemically reduces, flagging diaphorase assay artifacts; AID 1229; activation factor at 20 µM; Diaphorase/resazurin coupled assay, resorufin fluorescence, 16 min; active compounds read high; 1 = vehicle wells, 0 = NADH-free wells; 190,000 compounds, 0.005% hits;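 active = diaphorase activity raised at least twofold by the compound at 20 µM; inactive = activation factor below 2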
#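 System – purified diaphorase enzyme from Clostridium kluyveri · Input – enzyme 0.07 U/mL final · Also added – final NADH 0.114 mM, resazurin 0.1 mM · Measured by – fluorescence of resorufin, 544 nm excitation, 590 nm emission · Timing – 16 min enzyme reaction, ambient temperature · Measure – resorufin increase flagging diaphorase activators or reducers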
# HKDC1 inh: HKDC1 (human) hexokinase inhibition | 340,000 compounds, 0.16% hits | Q2TB90 | recombinant HKDC1, G6PDH/diaphorase resazurin coupled fluorescence | inhibition, % at 20 µM;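 active = inhibition above about 35% when tested at 20 µM, limit read from the data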;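 also: plate controls were DMSO wells with enzyme for no effect and DMSO wells lacking enzyme for full effect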
# Target sequence (Q2TB90 whole entry, looked up): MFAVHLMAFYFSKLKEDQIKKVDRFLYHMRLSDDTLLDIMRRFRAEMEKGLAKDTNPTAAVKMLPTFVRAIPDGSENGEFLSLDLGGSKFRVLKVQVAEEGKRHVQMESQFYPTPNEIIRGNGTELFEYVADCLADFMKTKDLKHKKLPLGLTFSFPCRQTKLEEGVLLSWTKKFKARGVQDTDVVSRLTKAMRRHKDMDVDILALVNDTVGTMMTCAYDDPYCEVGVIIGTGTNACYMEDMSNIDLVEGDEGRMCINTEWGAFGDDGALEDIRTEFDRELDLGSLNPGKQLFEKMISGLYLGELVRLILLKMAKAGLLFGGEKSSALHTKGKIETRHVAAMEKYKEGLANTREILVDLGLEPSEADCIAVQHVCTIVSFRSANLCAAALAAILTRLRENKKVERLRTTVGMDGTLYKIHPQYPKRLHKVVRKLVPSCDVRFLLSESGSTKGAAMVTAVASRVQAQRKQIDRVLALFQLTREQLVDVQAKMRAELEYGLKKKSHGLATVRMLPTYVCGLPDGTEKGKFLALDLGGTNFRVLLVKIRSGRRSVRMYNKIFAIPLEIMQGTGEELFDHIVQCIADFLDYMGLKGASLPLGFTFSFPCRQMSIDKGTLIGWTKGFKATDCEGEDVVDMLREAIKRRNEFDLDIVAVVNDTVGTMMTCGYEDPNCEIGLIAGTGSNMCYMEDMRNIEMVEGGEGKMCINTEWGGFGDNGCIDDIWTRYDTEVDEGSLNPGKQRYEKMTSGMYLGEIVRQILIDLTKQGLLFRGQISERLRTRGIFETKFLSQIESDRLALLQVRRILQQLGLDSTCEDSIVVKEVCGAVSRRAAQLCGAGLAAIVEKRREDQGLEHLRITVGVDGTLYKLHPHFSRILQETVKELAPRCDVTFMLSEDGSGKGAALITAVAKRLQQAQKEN
#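 Test system: recombinant HKDC1 (HK5) hexokinase enzyme, produced in-house; Amount: enzyme 5 µg/mL final; Buffer or medium: Tris pH 8.0 buffer with MgCl2, Tween-20, BSA, BME; Reagent: glucose and ATP substrates; Doses: 20 µM test compound, 1% DMSO; Incubation: 90 min reaction incubation at room temperature, dark; Detection: resorufin fluorescence at 613 nm.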
# PfG6PD inh: PfG6PD (Plasmodium falciparum) enzyme inhibition | PfGluPho enzyme, NADPH resazurin-diaphorase fluorescence | inhibition, % at 20 µM | 350,000 compounds, 0.78% hits | AID 504690;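 active = inhibition reaching at least a set limit at 20 µM in the primary screen, cut at about 59% in these data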;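 also: 0% = DMSO wells with substrate and 100% = DMSO wells lacking glucose-6-phosphate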
# Diaph inh CS: counter-screen for diaphorase-based assays: diaphorase inhibitors and chemical oxidizers. diaphorase resazurin-to-resorufin fluorescence, NADH, 16 min; bacterial (C. kluyveri) enzyme, not human. inhibition, % at 20 µM. 190,000 compounds, 0.69% hits;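 active = primary screen inhibition at 20 µM above a set limit, cut at about 50% in these data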;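 also: plate controls were DMSO with full reaction for no effect and wells lacking NADH for full effect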
#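 Test system: bacterial diaphorase enzyme (C. kluyveri); Quantity: 0.14 U/mL diaphorase, enzyme working solution; Times: reaction incubation of 16 min at room temperature; Measured by: fluorescence of resorufin formed from resazurin, Ex 544/Em 590 nm; Benchmarks: positive control minus NADH, DMSO neutral control.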
# HKDC1 act conf2: HKDC1 (human) activation, single-dose confirmed. 740 compounds, 14% hits. shares compounds with HKDC1 inh. inhibition, % at 20 µM. recombinant HKDC1, G6PDH/diaphorase resazurin fluorescence; active compounds read low;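 active = inhibition at or below a set negative limit, negative inhibition meaning the enzyme was activated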
# * marks the source's active call; other numbers are inactive results; · = no result shown; ! = a repeat was not active.
SMILES,G6PDH counter,Diaph act CS,HKDC1 inh,PfG6PD inh,Diaph inh CS,HKDC1 act conf2
O=C(CSc1n[nH]c(=O)[nH]c1=O)Nc1ccc2c(c1)C(=O)c1ccccc1C2=O,·,·,52.3*,-22.1,·,14.1
COc1ccc2cc(C(=O)NCc3ccco3)c(=O)oc2c1,-8.9,0.9,-2.5,7.9,9.0,·
CC1(C)C(=O)Nc2ccccc2N1C(=O)COC(=O)c1cc(Cl)cc(Cl)c1,·,·,-41.3,-48.4,·,-50.1*
O=C(N/N=C/c1cc([N+](=O)[O-])ccc1O)C1CCCCC1,15.6,0.4,-18.9,-15.2,56.4*,·
C[C@@H]1CN([C@@H](C)CO)C(=O)c2cc(NC(=O)C3CCCCC3)ccc2O[C@@H](C)CCCCO[C@H]1CN(C)S(=O)(=O)c1ccc(Cl)cc1,·,·,·,25.5,·,·
O=C(COC(=O)c1c(F)cccc1F)NC(=O)NCc1ccccc1,·,·,·,-0.8,·,·
COc1ccc(NC(=O)Cc2c[nH]c3ccccc23)cc1S(=O)(=O)N1CCCCC1,1.6,0.8,48.7*,16.2,19.6,-35.1*
CCOC(=O)CSc1nc2c(sc(=S)n2-c2ccc(OCC)cc2)c(=O)[nH]1,5.4,0.5,-5.8,-8.8,48.0,·
NC(=O)[C@H]1CC2(CC(c3cccc(NC(=O)[C@H]4CCC(=O)N4)c3)=NO2)CN1C(=O)c1ccccc1 (some centres not stated),·,·,38.8*,20.1,·,28.2
Cc1ccc(S(=O)(=O)N=N/C=C2\C=CC=CN2O)cc1,·,·,·,10.1,·,·
CC(=O)Nc1ccc(-c2cc(N)n(-c3ccccc3)n2)cc1,·,·,1.9,7.3,·,·
COC1(NS(=O)(=O)c2ccc(Br)cc2)C(C)=CC(=O)C=C1C,38.1,0.5,49.6*,50.8,51.7*,26.3
CC(C)(C)Cc1c(-c2ccc(C#N)cc2)nc2ccc(Cl)cn12,·,·,·,36.2,·,·
COc1ccc(CNC(=O)N2CCN(c3ccccc3)CC2)cc1,·,·,-5.1,6.1,·,·
Oc1ccc2ccccc2c1/C=N/c1nccs1,49.0,0.7,37.2*,20.7,31.0,29.1
CC(=O)C1CCC2C3CC=C4CC(SC(=N)N)CCC4(C)C3CCC12C (configuration not stated),·,·,5.3,22.8,·,·
NC1=C(Cl)C(=O)c2ccc(S(N)(=O)=O)cc2C1=O,·,·,-133.9,32.8,·,-42.9*
Fc1ccc(-c2nn3c(C4COc5ccccc5O4)nnc3s2)cc1 (configuration not stated),-3.3,0.9,-3.8,55.7,9.8,·
Cc1n[nH]c(=O)c2c(NC(=O)CSc3nnc(C4CC4)n3C)oc(C)c12,·,·,39.7*,9.6,·,-13.9
COc1ccc(NC(=O)CC2Nc3cccc4cccc(c34)NC2=O)cc1 (configuration not stated),23.2,0.2,23.5,25.8,75.2*,·
O=C(O)c1[nH]c2ccccc2c1C(c1ccccc1)c1c(C(=O)O)[nH]c2ccccc12,·,·,8.8,-20.2,·,·
Cc1ccc(-c2nnn(CC(=O)N(c3ccccc3)C(C(=O)NCC3CCCO3)c3cccs3)n2)o1 (configuration not stated),12.6,0.9,-2.9,-7.9,11.5,·
O=C(NCc1ccco1)c1cnn2c(C(F)(F)F)cc(-c3cccs3)nc12,8.7,0.4,-0.4,6.8,57.9*,·
O=C(NCc1ccccc1)C(c1ccc(F)cc1)N(C(=O)c1csnn1)C1CC1 (configuration not stated),·,·,0.3,-6.5,·,·
Nn1cnnc1N/N=C/c1cc(Br)cc(Br)c1O,31.6,0.5,-52.2,38.3,50.3*,-31.9*
SMILES,G6PDH counter,Diaph act CS,HKDC1 inh,PfG6PD inh,Diaph inh CS,HKDC1 act conf2
O=C1C(Cl)=C(N2CCC(C(=O)O)CC2)C(=O)c2ccccc21,·,·,49.6*,42.8,·,57.2
O=c1nc2sc3ccccc3n2c(=O)n1-c1cccc(Cl)c1,5.8,1,-3.8,-9.5,-4.1,·
COc1ccc(NC(=O)N(C)C[C@H]2OCc3cnnn3CCCC(=O)N([C@@H](C)CO)C[C@H]2C)cc1,·,·,·,-8.8,·,·
Cc1cc(C(F)F)n2ncc(C(=O)NCCc3ccc(Cl)cc3)c2n1,-6.0,0.5,38.6*,17.1,48.8,36.2
C[C@H](CO)N1C[C@H](C)[C@H](CN(C)S(=O)(=O)c2cccc(C#N)c2)OCc2cnnn2CCCC1=O,·,·,·,-10.9,·,·
O=c1c2ccccc2nc(/C=C/c2cccnc2)n1Cc1ccccc1,9.7,0.9,81.4*,24.5,14.4,60.7
Cc1cc(C(=O)COC(=O)c2ccccc2O)c(C)n1CC1CCCO1 (configuration not stated),·,·,-7.4,14.4,·,·
NC(=NCCCCCCN=C(N)/N=C(\N)Nc1ccc(Cl)cc1)/N=C(\N)Nc1ccc(Cl)cc1,·,·,53.2*!,46.5,·,46.4
COc1cc(/C=C2\SC(=S)N(c3cccnc3)C2=O)ccc1O,·,·,38.2*,-9.2,·,0.7
COc1ccc(S(=O)(=O)Nc2cc(S(=O)(=O)N3CCOCC3)ccc2OC)cc1,·,·,-4.1,8.0,·,·
CN(CCCn1ccc(N)nc1=O)Cc1ccco1,·,·,·,-1.9,·,·
Cc1cc(C)c(NC(=S)N(CCN(C)C)Cc2cccs2)c(C)c1,7.1,1,1.9,-2.4,-0.1,·
Cc1nc(N2CCOCC2)[nH]c(=O)c1C(O)C(Cl)(Cl)Cl (configuration not stated),·,·,-7.5,8.9,·,·
Cc1ccc(NC(=O)CN(C)C(=O)C(Sc2ccccc2)c2ccccc2)cc1 (configuration not stated),·,·,1.2,3.3,·,·
Cc1ccc(NS(=O)(=O)c2ccc(-n3cccn3)cc2)c(Cl)c1,·,·,·,2.5,·,·
COC(=O)c1cccc(NS(=O)(=O)c2cccs2)c1C,-7.9,0.9,-8.8,-4.3,5.6,·
COc1ccc(-c2nnc(SC)nc2-c2ccc(OC)c([N+](=O)[O-])c2)cc1[N+](=O)[O-],·,·,33.9,42.3,·,13.4
CCOc1ccc(-n2c(=S)sc3c(=O)[nH]c(SCC(=O)N4CCC(C)CC4)nc32)cc1,-0.1,0.4,7.5,-28.9,61.7*,·
O=C(NCc1ccccn1)c1cc(S(=O)(=O)N2CCN(c3ccccc3)CC2)ccc1Cl,3.7,0.8,73.3*,5.3,19.0,-3.4
COc1ccc(NC(=O)CCCn2nc(C)c3c(C)n(-c4ccccc4)nc3c2=O)cc1OC,·,·,-4.0,-3.5,·,·
Cn1c(SSc2ccc(-c3cccnc3)n2C)ccc1-c1cccnc1,·,·,-341.5,32.3,·,-247.7*
COC(=O)C1=C(C)N(CCCC(=O)O)C(=O)NC1c1cc2c(cc1[N+](=O)[O-])OCO2 (configuration not stated),16.6,0.6,3.7,17.5,38.2,·
COc1ccc2nc(SCC(=O)NC3CCCc4ccccc43)[nH]c2c1 (configuration not stated),-0.6,0.9,-6.2,16.5,14.0,·
CCOC(=O)NC1(Nc2ccc(Cl)cn2)Oc2ccccc2O1,25.8,0.5,·,·,54.0*,·
